Reference: ChEMBL document CHEMBL1926594, “Molecular modeling studies, synthesis, configurational stability and biological activity of 8-chloro-2,3,5,6-tetrahydro-3,6-dimethyl-pyrrolo[1,2,3-de]-1,2,4-benzothiadiazine 1,1-dioxide” (Bioorg Med Chem, 2011)
Values belong to the molecule of their own block, whether it stands above or below them.

How the values were obtained:
[1] = Chemical stability of compound assessed as compound hydrolysis at pH 2.2 at 37.5 degC after 90 mins; format: physicochemical; settings: buffer, pH 2.2, 1.5 h
Outline: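 (3*,6R) epimeric mixture held on reactor column in chloroacetate buffer (ionic strength 0.01, pH 2.20) at 37.5 °C for up to 90 min. Hydrolysis checked by the sf-BD-rHPLC method: Chiralcel OD-R separative column at 0 °C, water/acetonitrile 50:50 (v/v) eluent.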

[2] = Configurational stability of compound in water-acetonitrile assessed as backward rate epimerization at pH 7 using IAM column by stopped flow bidimensional recycling HPLC; format: physicochemical; settings: artificial membrane
Outline: (§1)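 sf-BD-rHPLC with an IAM-based reactor column. (3*,6R) epimers separated on Chiralcel OD-R at 0 °C using water/acetonitrile 50:50 (v/v). Trapped epimer interconverts at 37.5 °C in chloroacetate buffer pH 2.20 or phosphate buffer pH 7.00 (ionic strength 0.01), then is re-separated at 0 °C, n = 4. Forward, backward and equilibrium rate constants derived from peak areas.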

[3] = Configurational stability of compound in water-acetonitrile assessed as backward rate epimerization at 37 degC by dynamic HPLC analysis; format: physicochemical; settings: buffer
Outline: (§2)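 Dynamic HPLC on the (3*,6R) epimeric mixture: isocratic Chiralcel OD-R column, water/acetonitrile 50:50 (v/v), run at temperatures of 5-37 °C. Sample at 100 μg/mL final, 20 μL injected, UV detection at 254 nm. Interconversion rate constants obtained from elution profiles by integration of the interconverting peak areas.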

[4] = Configurational stability of compound in water-acetonitrile assessed as forward rate equilibrium epimerization at pH 2.2 using IAM column by stopped flow bidimensional recycling HPLC; format: physicochemical; settings: artificial membrane; outline: as §1
[5] = Configurational stability of compound in water-acetonitrile assessed as forward rate epimerization at 37 degC by dynamic HPLC analysis; format: physicochemical; settings: buffer; outline: as §2
[6] = Configurational stability of compound in water-acetonitrile assessed as backward rate equilibrium epimerization at pH 2.2 using C-8 column by stopped flow bidimensional recycling HPLC; format: physicochemical; settings: buffer
Outline: (§3)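 Stopped-flow bidimensional recycling HPLC on the (3*,6R) epimeric mixture. Epimers separated on Chiralcel OD-R at 0 °C with water/acetonitrile 50:50 (v/v). One epimer is trapped on a Supelcosil LC-8 (C8) reactor column and epimerizes at 37.5 °C in chloroacetate buffer pH 2.20 or phosphate buffer pH 7.00 (ionic strength 0.01). Column recooled to 0 °C, epimers re-separated, n = 4. Rate constants from first-order reversible kinetics.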

[7] = Configurational stability of compound in water-acetonitrile assessed as forward rate epimerization at 5 degC by dynamic HPLC analysis; format: physicochemical; settings: buffer; outline: as §2
[8] = Configurational stability of compound in water-acetonitrile assessed as backward rate epimerization at pH 2.2 using C-8 column by stopped flow bidimensional recycling HPLC; format: physicochemical; settings: buffer; outline: as §3
[9] = Configurational stability of compound in water-acetonitrile assessed as forward equilibrium rate epimerization at 25 degC by dynamic HPLC analysis; format: physicochemical; settings: buffer; outline: as §2
[10] = Configurational stability of compound in water-acetonitrile assessed as forward rate equilibrium epimerization at pH 7 using C-8 column by stopped flow bidimensional recycling HPLC; format: physicochemical; settings: buffer; outline: as §3
[11] = Configurational stability of compound in water-acetonitrile assessed as forward equilibrium rate epimerization at 37 degC by dynamic HPLC analysis; format: physicochemical; settings: buffer; outline: as §2
[12] = Configurational stability of compound assessed as half life using IAM column by stopped flow bidimensional recycling HPLC; format: physicochemical; settings: IAM column (stationary phase); outline: as §1
[13] = Configurational stability of compound in water-acetonitrile assessed as forward rate epimerization at pH 2.2 using IAM column by stopped flow bidimensional recycling HPLC; format: physicochemical; settings: artificial membrane; outline: as §1
[14] = Configurational stability of compound in water-acetonitrile assessed as backward rate equilibrium epimerization at pH 2.2 using IAM column by stopped flow bidimensional recycling HPLC; format: physicochemical; settings: artificial membrane; outline: as §1
[15] = Configurational stability of compound in water-acetonitrile assessed as forward rate epimerization at pH 7 using C-8 column by stopped flow bidimensional recycling HPLC; format: physicochemical; settings: buffer; outline: as §3
[16] = Configurational stability of compound in water-acetonitrile assessed as backward rate epimerization at 5 degC by dynamic HPLC analysis; format: physicochemical; settings: buffer; outline: as §2
[17] = Configurational stability of compound in water-acetonitrile assessed as forward rate equilibrium epimerization at pH 2.2 using C-8 column by stopped flow bidimensional recycling HPLC; format: physicochemical; settings: buffer; outline: as §3
[18] = Configurational stability of compound assessed as half life using C-8 column by stopped flow bidimensional recycling HPLC; format: physicochemical; settings: C-8 column (stationary phase); outline: as §3
[19] = Configurational stability of compound in water-acetonitrile assessed as backward rate epimerization at pH 2.2 using IAM column by stopped flow bidimensional recycling HPLC; format: physicochemical; settings: artificial membrane; outline: as §1
[20] = Configurational stability of compound in water-acetonitrile assessed as forward equilibrium rate epimerization at 5 degC by dynamic HPLC analysis; format: physicochemical; settings: buffer; outline: as §2
[21] = Configurational stability of compound in water-acetonitrile assessed as forward rate epimerization at 25 degC by dynamic HPLC analysis; format: physicochemical; settings: buffer; outline: as §2
[22] = Configurational stability of compound in water-acetonitrile assessed as backward rate epimerization at pH 7 using C-8 column by stopped flow bidimensional recycling HPLC; format: physicochemical; settings: buffer; outline: as §3
[23] = Configurational stability of compound in water-acetonitrile assessed as forward rate equilibrium epimerization at pH 7 using IAM column by stopped flow bidimensional recycling HPLC; format: physicochemical; settings: artificial membrane; outline: as §1
[24] = Configurational stability of compound in water-acetonitrile assessed as backward rate equilibrium epimerization at pH 7 using IAM column by stopped flow bidimensional recycling HPLC; format: physicochemical; settings: artificial membrane; outline: as §1
[25] = Configurational stability of compound in water-acetonitrile assessed as forward rate epimerization at pH 2.2 using C-8 column by stopped flow bidimensional recycling HPLC; format: physicochemical; settings: buffer; outline: as §3
DIV7-10 = test: Positive allosteric modulation activity at AMPA receptor in Sprague-Dawley rat cortical neuronal DIV7-10 cells assessed as increase in kainate induced currents at 100 uM by patch clamp electrophysiological method; format: cell-based
Outline: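 Cortical neurons from newborn Sprague–Dawley rats: trypsin-dispersed, plated on poly-L-lysine and switched to BME/Neurobasal with B27 after 24 h, with 1 µM Ara-C added at DIV5. Whole-cell voltage-clamp at room temperature on DIV7-10 cells. Kainate-evoked currents recorded with co-application of epimeric mixture at 100 µM. Potentiation given as mean ± SE, n = 4.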

[26] = Configurational stability of compound in water-acetonitrile assessed as backward rate epimerization at 25 degC by dynamic HPLC analysis; format: physicochemical; settings: buffer; outline: as §2
[27] = Configurational stability of compound in water-acetonitrile assessed as forward rate epimerization at pH 7 using IAM column by stopped flow bidimensional recycling HPLC; format: physicochemical; settings: artificial membrane; outline: as §1
[28] = Configurational stability of compound in water-acetonitrile assessed as backward rate equilibrium epimerization at pH 7 using C-8 column by stopped flow bidimensional recycling HPLC; format: physicochemical; settings: buffer; outline: as §3

- Stability [1]: Stable
SMILES: CC1CN2c3c1cc(Cl)cc3S(=O)(=O)NC2C (stereo not given)

- K [2]: 2.75 ×10⁻⁴ /s
- K [3]: 0.71 ×10⁻⁴ /s
- K [4]: 10.7 ×10⁻⁴ /s
- K [5]: 1.28 ×10⁻⁴ /s
- K [6]: 6.52 ×10⁻⁴ /s
- K [7]: 0.17 ×10⁻⁴ /s
- K [8]: 2.26 ×10⁻⁴ /s
- K [9]: 1.87 ×10⁻⁴ /s
- K [10]: 5.9 ×10⁻⁴ /s
- K [11]: 1.99 ×10⁻⁴ /s
- half-life [12]: 10 min
- K [13]: 6.68 ×10⁻⁴ /s
- K [14]: 9.63 ×10⁻⁴ /s
- K [15]: 4.49 ×10⁻⁴ /s
- K [16]: 0.06 ×10⁻⁴ /s
- K [17]: 6.68 ×10⁻⁴ /s
- half-life [18]: 10 min
- K [19]: 3.48 ×10⁻⁴ /s
- K [20]: 0.23 ×10⁻⁴ /s
- K [21]: 1.11 ×10⁻⁴ /s
- K [22]: 2.34 ×10⁻⁴ /s
- K [23]: 7.2 ×10⁻⁴ /s
- K [24]: 8.93 ×10⁻⁴ /s
- K [25]: 4.61 ×10⁻⁴ /s
- K [26]: 0.76 ×10⁻⁴ /s
- K [27]: 5.3 ×10⁻⁴ /s
- K [28]: 7.77 ×10⁻⁴ /s
SMILES: CC1NS(=O)(=O)c2cc(Cl)cc3c2N1C[C@@H]3C (mixture of isomers)
- Activity (DIV7-10): 112%

SMILES: CC1NS(=O)(=O)c2cc(Cl)cc3c2N1C[C@H]3C (mixture of isomers)
- Activity (DIV7-10): 250%
